In general, Ki refers to a dissociation constant, usually derived from enzyme kinetics or from competition with a known ligand. By Kd is commonly meant a measure of binding affinity in units of concentration. For orientation: EC50 means the concentration that produces a half-maximal response.

The target in assay [1] is T1, 5-hydroxytryptamine receptor 4 (Homo sapiens, UniProt Q13639). Briefly: Binding affinity was determined against cloned 5-hydroxytryptamine 4E receptor isoform expressed in C6 glial cells incubated with 0.2 nM [3H]GR-113808. In kind it is cell-based.
The target of assay [2] is T1, 5-hydroxytryptamine receptor 4. Briefly: ,Antagonism of stimulation of 5-hydroxytryptamine receptor on the L-type calcium current (I Ca) in isolated human atrial myocytes. In kind it is functional, cell-based, Cardiac atrium.
Assay [3] has the same target. Briefly: Concentration required to produce half-maximal response against 5-hydroxytryptamine receptor on the L-type calcium current (I Ca) in isolated human atrial myocytes. In kind it is cell-based, Cardiac atrium. An outline of the steps:
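Whole-cell patch clamp on enzymatically dissociated human atrial myocytes, room temperature (19–25 °C); Cs-based internal, pCa 8.5; I_Ca at 0 mV every 8 s, peak minus current at end of 400-ms pulse.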

The target is the same in assay [4]. As to the kind of experiment: Binding affinity was determined against cloned 5-hydroxytryptamine 4A receptor isoform expressed in COS-7 cells. It is filed as cell-based.
Assay [5] shares this target. Briefly: Binding affinity was determined against cloned 5-hydroxytryptamine 4B receptor isoform expressed in COS-7 cells. In kind it is cell-based.
The target is the same in assay [6]. Briefly: Binding affinity was determined against cloned 5-hydroxytryptamine 4D receptor isoform expressed in COS-7 cells. It is filed as cell-based.
The target is the same in assay [7]. Briefly: Binding affinity was determined against cloned 5-hydroxytryptamine 4C receptor isoform expressed in COS-7 cells. In kind it is cell-based.

T1 sequence (Q13639 whole entry, canonical isoform): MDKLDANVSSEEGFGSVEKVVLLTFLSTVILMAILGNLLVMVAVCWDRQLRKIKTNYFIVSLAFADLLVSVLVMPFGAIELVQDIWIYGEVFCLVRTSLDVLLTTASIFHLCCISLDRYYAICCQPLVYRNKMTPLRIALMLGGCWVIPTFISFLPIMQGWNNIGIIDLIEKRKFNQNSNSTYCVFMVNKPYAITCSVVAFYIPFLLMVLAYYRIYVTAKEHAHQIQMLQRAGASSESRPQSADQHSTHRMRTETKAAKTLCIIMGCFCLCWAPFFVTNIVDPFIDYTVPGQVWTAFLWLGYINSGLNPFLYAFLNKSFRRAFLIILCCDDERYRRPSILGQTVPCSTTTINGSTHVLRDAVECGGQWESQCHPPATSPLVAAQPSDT

`COc1cc(N)c(Cl)cc1C(=O)OCCN1CCN(c2ccccc2F)CC1` showed a Ki in assay [1] of 16.8 nM.

`COc1cc(N)c(Cl)cc1C(=O)OCCN1CCN(c2ccncn2)CC1` had a Ki in assay [1] of 9.2 nM.

`COc1cc(N)c(Cl)cc1C(=O)OCCN1CCN(c2cccc(Cl)c2)CC1`: the Ki in assay [1] came out at 162 nM.

In assay [1], `COc1cc(N)c(Cl)cc1C(=O)OCCN1CCN(c2cccnn2)CC1` displayed a Ki of 1.4 nM.

In turn, `COc1cc(N)c(Cl)cc1C(=O)OCCN1CCN(c2cccc3ccccc23)CC1` had a Ki in assay [1] of more than 1000 nM.

Regarding `COc1cc(N)c(Cl)cc1C(=O)OCCN1CCN(C)CC1`, in assay [1], the Ki is more than 1000 nM.

In assay [1], `COc1cccc(N2CCN(CCOC(=O)c3cc(Cl)c(N)cc3OC)CC2)c1` gave a Ki of 3 nM. This counts as single-digit nanomolar.

For the molecule `COc1ccc(N2CCN(CCOC(=O)c3cc(Cl)c(N)cc3OC)CC2)cc1`, affinity in assay [1] was put at a Ki of 17.7 nM.

`COc1cc(N)c(Cl)cc1C(=O)OCCN1CCN(c2ccccc2OC)CC1` returned an inhibition constant Ki in assay [1] of 64 nM.

Molecule `CCOC(=O)N1CCN(CCOC(=O)c2cc(Cl)c(N)cc2OC)CC1` gave a Ki in assay [1] of 23 nM.

Turning to `COc1cc(N)c(Cl)cc1C(=O)OCCN1CCN(Cc2ccccc2)CC1`, affinity in assay [1] was put at a Ki of 240 nM. Compared with the last molecule, the Ki is about 10-fold higher.

For `COc1cc(N)c(Cl)cc1C(=O)OCCN1CCNCC1`, the Ki in assay [1] was more than 1000 nM.

Regarding `COc1cc(N)c(Cl)cc1C(=O)OCCN1CCN(c2cccc(C(F)(F)F)c2)CC1`, the affinity in assay [1] corresponds to a Ki of 199 nM.

`COc1cc(N)c(Cl)cc1C(=O)OCCN1CCN(c2ccccc2Cl)CC1` registered a Ki in assay [1] of 296 nM. The Ki values of the last two molecules are within 1.5-fold of each other.

On to `COc1cc(N)c(Cl)cc1C(=O)OCCN1CCN(C(=O)OC(C)(C)C)CC1`, for which, in assay [1], the Ki was more than 1000 nM.

The molecule `COc1cc(N)c(Cl)cc1C(=O)OCCN1CCN(c2ccc(F)cc2)CC1` yielded a Ki in assay [1] of 23.1 nM.

In the case of `Cn1cc(C(=O)OCC2CCN(CCNS(C)(=O)=O)CC2)c2ccccc21`, the affinity in assay [1], expressed as Ki, was 0.1 nM.

For the molecule `COc1cc(N)c(Cl)cc1C(=O)OCCN1CCN(c2ncccn2)CC1`, in assay [2], the Kd was 0.7 nM. In assay [3], the EC50 came out at 4.5 nM. Besides, the Ki came to 3.5 nM in assay [4]; 8.1 nM in assay [5]; 1 nM in assay [1]; 7.03 nM in assay [6]; 2.47 nM in assay [7].

`COc1cc(N)c(Cl)cc1C(=O)OCCN1CCN(c2cnc(Cl)nc2)CC1` yielded a Ki in assay [1] of 9.8 nM.

In turn, `COc1cc(N)c(Cl)cc1C(=O)OCCN1CCN(c2ccc(Cl)cc2)CC1` came in with a Ki in assay [1] of 715 nM.

Consider `COc1cc(N)c(Cl)cc1C(=O)OCCN1CCN(c2ccc(Cl)nn2)CC1`, for which, in assay [1], the Ki is 2 nM.

The molecule `COc1cc(N)c(Cl)cc1C(=O)OCCCN1CCN(c2ccccc2)CC1` showed a Ki in assay [1] of 11.5 nM.

Molecule `COc1cc(N)c(Cl)cc1C(=O)OCCN1CCN(c2ccncc2)CC1` had an inhibitory constant (Ki) in assay [1] of 3.5 nM.

With `COc1cc(N)c(Cl)cc1C(=O)OCCN1CCN(c2ccccc2)CC1`, the Ki in assay [4] turned out to be 23 nM; in assay [5], 55 nM; in assay [1] it was 14.3 nM; in assay [6] it was 32 nM; in assay [7], 12.5 nM.

With `COc1cc(N)c(Cl)cc1C(=O)OCCN1CCN(c2ccccn2)CC1`, the Ki in assay [1] amounted to 1.5 nM. That is a single-digit nanomolar value.

`COc1cc(N)c(Cl)cc1C(=O)OCCN1CCN(c2cnccn2)CC1`: the Ki in assay [1] is 1.4 nM.

Values taken from ChEMBL document CHEMBL1133682, “New arylpiperazine derivatives as antagonists of the human cloned 5-HT(4) receptor isoforms” (J Med Chem, 2000).
